# Results: ChEMBL document CHEMBL4513216, “Probing the Open Global Health Chemical Diversity Library for Multistage-Active Starting Points for Next-Generation Antimalarials” (ACS Infect Dis, 2020)
# Test: Toxicity liver stage against HepG2, at 10uM
# Type: cell-based
# Design: test concentration 10 uM, cell line HepG2-A16-CD81EGFP
# Conditions: human, HepG2-A16-CD81EGFP cells; read-out: INHIBITION
# In short: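 Uninfected HepG2-A16-CD81EGFP cells, 3 × 10^3 per well, 1536-well, plated on prespotted compound at 10 μM final, parasite-free screening media added to match infected plates; puromycin 10 μM positive, DMSO 0.5% negative; run in parallel with 48 h PbLuc assay at 37 °C, 5% CO2; viability by CellTiter-Glo luminescence, normalized to controls.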
row,Structure (SMILES),cytotoxicity at 10 µM
1,O=C(NC[C@H]1OC[C@@H](N(CC2CC2)CC2CC2)[C@@H]1O)Nc1ccccc1,-2.62%
2,CC(=O)N1CCC(N2CCOC[C@H]2c2nc(-c3ccncc3)c[nH]2)CC1,1.58%
3,CCOC(=O)[C@H]1[C@@H](O)C(=O)N(C)C12CCN(C(=O)CC1CCCC1)CC2,-1%
4,COCCCNC(=O)c1cc(-c2ccc(OC)cc2)nn1C,1.54%
5,Cc1nnc2ccc(OCCNS(=O)(=O)c3cccs3)nn12,-12.1%
6,O=C(c1ccc(F)cc1F)N(CC(F)(F)F)C1CCOCC1,1.24%
7,O=C(c1ccnnc1)N1CCO[C@H]2[C@@H](OCc3cccnc3)CC[C@@H]21,2.93%
8,COc1nn(C)c2c1CCCN(C(=O)c1ccccc1F)C2,11.5%
9,O=C1COC2(CCN(S(=O)(=O)C3CC3)CC2)CN1c1ccsc1,6.12%
10,COc1ccc(C)cc1-c1[nH]c2ccccc2c1C(=O)O,0.806%
11,O=C(c1ccc2c(c1)OCO2)N1CCCSCC1CN1CCCC1 (configuration not stated),6.95%
12,CCC(C)c1noc(C2CCN(C(=O)c3cccnc3)CC2)n1 (configuration not stated),-10.7%
13,O=C1CN(C(=O)C2CN(c3cccc(Cl)c3)CCO2)CCN1 (configuration not stated),-1.77%
14,O=C1NC2(CCN(CC(=O)N3CCOCC3)CC2)Nc2ccccc21,-1.71%
15,COCCC(=O)N1C[C@@H](c2cccc(OC)c2)[C@@]2(CCCCC(=O)N2)C1,9.47%
16,CCCn1cc(S(=O)(=O)N(C)Cc2nonc2C)c(C)n1,12.7%
17,CC(=O)N1C[C@H]2CCCN(S(=O)(=O)c3ccc(Cl)s3)[C@H]2C1,-2.32%
18,Cc1n[nH]c(C)c1CCC(=O)NCC1(O)CCN(c2ccccn2)C1 (configuration not stated),-1.08%
19,c1ccc2ncc(CC3CNCCOC3)cc2c1 (configuration not stated),-3.93%
20,COc1ncc(CN2CCCC2c2[nH]ncc2C(=O)N(C)C)cn1 (configuration not stated),-0.116%
21,CNC(=O)C1(C)CN(Cc2cn(C)c3ccc(F)cc23)CCO1 (configuration not stated),0.187%
22,O=C(NCCc1ccccc1)C1CCN(C(=O)Cn2cncn2)C1 (configuration not stated),2.55%
23,O=C(CNC(=O)C1(c2ccc(F)cc2F)CCC1)Nc1ccccn1,-16.5%

row,Structure (SMILES),cytotoxicity at 10 µM
1,Cc1ncc2c(n1)CN(CC1CCCCO1)CC2 (configuration not stated),-2.3%
2,Cc1ccc(CC(=O)NCC(O)c2cccc(C(F)(F)F)c2)cn1 (configuration not stated),-18.6%
3,Cc1ccc(S(N)(=O)=O)cc1C(=O)NC1CCCN(C)C1 (configuration not stated),-1.96%
4,Cc1ncccc1NS(=O)(=O)Cc1cccc(F)c1,2.43%
5,O=C1CSc2ccc(C(=O)N3CCCC(n4cccn4)C3)cc2N1 (configuration not stated),-6.65%
6,Cc1cc(C)n(CC(C)CNC(=O)NCc2ccco2)n1 (configuration not stated),-2.58%
7,Cc1ccc(C(F)(F)F)cc1NC(=O)C1CCCN1 (configuration not stated),4.28%
8,Cc1nc(C(=O)N(C)CC(F)(F)C(F)(F)F)c2ccccn12,2.56%
9,CC1CCN(c2ccc(C(=O)N3CCCC3c3nncn3C)cn2)CC1 (configuration not stated),-1.88%
10,CN1C(=O)CCc2cc(NS(=O)(=O)Cc3cccc(F)c3)ccc21,3.6%
11,O=C1CC2(CCSC2)C(=O)N1Cc1coc(-c2cccc(F)c2)n1 (configuration not stated),-0.237%
12,COc1ccc(Cl)cc1CCNC(=O)NCc1noc(C)n1,-4.76%
13,CN(Cc1ccc(C#N)cc1)CC1CCS(=O)(=O)C1 (configuration not stated),-5.78%
14,CNC(=O)C1CCCCN1C(=O)c1cn(CCOC)c2ccccc12 (configuration not stated),-0.408%
15,CC(C(=O)N1CCN(C(=O)c2ccc(F)cc2)CC1)n1ccnc1 (configuration not stated),-2.2%
16,CC(O)CNCc1c[nH]nc1-c1cc2ccccc2o1 (configuration not stated),0.788%
17,CCCN(C1CCc2ccccc2C1)S(C)(=O)=O (configuration not stated),0.595%
18,NC(=O)COc1cccc(C(=O)NCc2ccc(Cl)s2)c1,-0.935%
19,Cc1c(CC(=O)N2CCSCC2)nnn1-c1cccc(Cl)c1,-3.89%
20,Cc1ccc(O)c(CNC2CCc3nc(C)nn3C2)n1 (configuration not stated),-1.08%
21,COc1cc(F)ccc1N(C)Cc1cccnc1,-3.47%
22,Cc1cc(NCC2CC(=O)Nc3ccccc32)nc(C)n1 (configuration not stated),0.344%
23,Cc1cc(=O)n(C)cc1NC(=O)CC1CCC1,-9.64%

row,Structure (SMILES),cytotoxicity at 10 µM
1,O=C(NCCc1ccccn1)N1CCSC2(CCCCC2)C1,-18.6%
2,CCN(Cc1ccoc1)C(C(N)=O)c1cccc(Br)c1 (configuration not stated),2.34%
3,Cc1cccnc1CNC(=O)NC(C)Cc1c(C)nn(C)c1C (configuration not stated),3.92%
4,Cc1noc(CNC(=O)[C@@H](C)NC(=O)OC(C)(C)C)n1,4.91%
5,N#Cc1ccc(OCCN2CCNC(=O)C2c2cccs2)cc1 (configuration not stated),-2.62%
6,Cc1ccccc1C(CC(=O)N1CCc2sccc2C1)NC(N)=O (configuration not stated),0.0773%
7,CCc1cc(C(=O)N2CCc3c(ncn3CCc3ccccc3)C2)[nH]n1,-3.64%
8,c1ccc(NCc2ccsc2)c(Cn2cncn2)c1,1.42%
9,Cc1ccc(CNC2CCN(CCc3ccncc3)CC2)s1,-13.9%
10,CC(Sc1nnnn1C1CCOCC1)C(=O)NC1CCCCC1 (configuration not stated),18.3%
11,Cc1nc(CN2CCCC(N(C)CCc3cccs3)C2)no1 (configuration not stated),-21.8%
12,CO[C@H]1CCN(C(=O)Cc2ccccn2)[C@H]1Cc1ccncc1,2.26%
13,CN1CCN(c2ccc(C(=O)N3CCCC(c4ncc[nH]4)C3)cc2)CC1 (configuration not stated),4.15%
14,O=C(c1ccc2nccnc2c1)N1C[C@@H](CN2CCCC2)[C@@H](CO)C1,4.23%
15,O=C(c1cncc(NCC2COc3ccccc3C2)n1)N1CCOCC1 (configuration not stated),-3.37%
16,Cc1cccc(C(C(=O)N(C)Cc2cc(C)no2)N(C)C)c1 (configuration not stated),4.94%
17,CC(C)(C)N1CC(c2ncc(-c3ccc4c(c3)OCCO4)[nH]2)CC1=O (configuration not stated),6.19%
18,O=C(CSCC1CC1)N1CCCC(c2nccn2Cc2cccnc2)C1 (configuration not stated),3.86%
19,COc1cccc(-c2cnnc(N(C)CCC3CCCCO3)n2)c1 (configuration not stated),12.7%
20,CCCc1n[nH]c(=O)n1[C@@H](CC)c1ccccc1,-5.22%
21,Cn1cnnc1C1CCCN(Cc2nc(Cc3ccccc3)no2)C1 (configuration not stated),-4.29%
22,COCCN(C)CC(=O)N1C[C@@H](C)[C@](O)(C(C)C)C1,4.9%
23,COc1ccc(OC)c(C2CCN(CC(C)(C)N3CCOCC3)C2)c1 (configuration not stated),-0.359%

row,Structure (SMILES),cytotoxicity at 10 µM
1,C=C(C)COc1ccccc1CN1CCC(C(=O)NCC)C1 (configuration not stated),11.6%
2,CC(C)C[C@H](NCc1cc(O)c2cccc(F)c2n1)C(N)=O,5.71%
3,Cn1cccc1-c1cc(C(=O)N2CCCC2C(F)(F)F)[nH]n1 (configuration not stated),-0.968%
4,CC(C)[C@H]1CN(C(=O)CC2CCC2)C[C@@H]1N(C)C,8.91%
5,O=C(CSCC1CC1)N1CCCC(c2nccn2Cc2ccccn2)C1 (configuration not stated),1.34%
6,O=C(C1CC(=O)N(c2ccccc2)C1)N1CCC2(CC1)OCCO2 (configuration not stated),1.87%
7,COc1ccc(CN2C[C@@H](CN(C)C)[C@@H](CO)C2)cc1OC,-1.19%
8,Cc1ccc(C2(CN3CCCC3)CCNCC2)nc1,-12.8%
9,COc1cc2nc3n(c(=O)c2cc1OC)CCN(C)CC3,2.39%
10,CC1CCCN(CCNC(=O)c2ccn(-c3ccc(F)cc3)n2)C1 (configuration not stated),-0.734%
11,O=C(CN1C=Nc2ccccc2S1(=O)=O)NCc1ccccc1F,-3.73%
12,CN(C)c1ccc(C(=O)N2CCCC(n3cccn3)C2)nn1 (configuration not stated),-4.43%
13,Cc1cnc2c(S(=O)(=O)NCC3CCOC3)cccc2c1 (configuration not stated),-6.94%
14,CC(C)(C)c1ncc(C(=O)NC(C(N)=O)c2ccccc2)s1 (configuration not stated),-1.96%
15,Cc1cc(NC(=O)CN(C)C2CCCN(c3cccnn3)C2)on1 (configuration not stated),-5.93%
16,Cc1ccc(CC(=O)N2CCCC(c3nccs3)C2)cn1 (configuration not stated),-2.01%
17,Cc1ccc(N(CCC#N)C(=O)CN2CCCC2c2ccsc2)cc1 (configuration not stated),-9.01%
18,CN(C)c1ccc(C(=O)N2CCCC2c2noc(C3CC3)n2)nn1 (configuration not stated),-8.36%
19,CN(Cc1noc(C2CC2)n1)C1CCN(Cc2ncc[nH]2)C1 (configuration not stated),-1.87%
20,CCc1cc(CNC(=O)N2CCC(Cc3cnn(C)c3)C2)on1 (configuration not stated),-6.04%
21,CNc1nc(CNC(=O)Nc2cccc(Cl)c2OC)cs1,-12.4%
22,Cc1cnn(CCNCc2nnc(Cc3ccccc3)o2)c1,-8.63%
23,CC(C(=O)NCCOc1ccccc1)n1cncn1 (configuration not stated),-6.85%

row,Structure (SMILES),cytotoxicity at 10 µM
1,COCCCN1CCCC1c1noc(C2CC2)n1 (configuration not stated),-11.5%
2,CNC(=O)COc1ccc(CNCc2c(C)nn(C)c2N(C)C)cc1,-5.92%
3,OC(CNCCn1cccn1)c1ccc(C(F)(F)F)cc1 (configuration not stated),-5.4%
4,Cc1nn(C)c(C)c1C1CCCN1C(=O)c1cnccn1 (configuration not stated),-15.7%
5,Cn1cc(C(=O)CC2CCCN2C(=O)c2coc3ccccc23)cn1 (configuration not stated),-0.65%
6,CCNC(c1ccc(Cl)cc1)c1cccnc1 (configuration not stated),5.71%
7,CS(=O)(=O)NCC1CCCN(C(=O)COCC(F)(F)F)C1 (configuration not stated),-3.12%
8,CC(C(=O)NCc1ccnc(N2CCN(C)CC2)c1)n1cccn1 (configuration not stated),-10.2%
9,Cc1ncc2c(n1)CN(CCCc1nc3ccccc3o1)CC2,6.81%
10,O=C(c1cccc(CNCC2CNc3ccnn3C2)c1)N1CCCC1 (configuration not stated),6.26%
11,CCn1cc(NC(=O)NCC(O)CN2CCCCC2)cn1 (configuration not stated),3.75%
12,O=C(Nc1cccnc1)[C@H]1C[C@H]2OCC[C@H]2N(C(=O)c2ccsc2)C1,-1.24%
13,c1cncc(OC[C@]23COC[C@H]2CN(Cc2ccsc2)C3)c1,14.7%
14,Fc1ccc(CN2CCC(c3n[nH]c4ncccc34)CC2)cc1F,9.12%
15,c1cnc(NC2COC3(CCN(Cc4ccoc4)CC3)C2)nc1 (configuration not stated),2.11%
16,CC(C)c1nn(C)c(N(C)C)c1CNCCC(=O)N(C)C,-6.02%
17,CS(=O)(=O)N1CCOCC2(CN(Cc3ccco3)CCO2)C1 (configuration not stated),-5.04%
18,Cn1cc(CN2CC[C@H]3O[C@@H](COCc4cccnc4)CC[C@H]32)cn1,-73.8%
19,O=C(C1=CCCCC1)N1CCC2(CC1)COC(COc1ccccn1)C2 (configuration not stated),-1.88%
20,COC1COC2(CCN(Cc3ccccc3F)CC2)C1 (configuration not stated),-5.58%
